Results from ChEMBL document CHEMBL1122083, “Isoxazolidine-3,5-diones as lens aldose reductase inhibitors” (J Med Chem, 1982).

Key:
[1] = target: Aldo-keto reductase family 1 member B1 (Rattus norvegicus) (UniProt P07943); assay: Inhibition of rat lens aldose reductase at 50 uM
Method in brief: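 Enzyme partially purified from rat lenses. Each compound was tested at a single concentration of 50 μM, and percent inhibition was determined by the Hayman and Kinoshita method.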

[2] = pKa value for the compound was determined; assay type: physicochemical

Row | Structure (SMILES) | inhibition [1] [%] | pKa [2]
1 | CC(=O)Nc1ccc(C2(C)C(=O)NOC2=O)cc1 (configuration not stated) | 16 | 
2 | COc1cccc(C2C(=O)NOC2=O)c1 (configuration not stated) | 75 | 
3 | O=C1NOC(=O)C1CC[S+]([O-])c1ccccc1 (configuration not stated) | 19 | 
4 | O=C1NOC(=O)C1CCOc1ccccc1 (configuration not stated) | 35 | 
5 | O=C1NOC(=O)C1c1ccccn1 (configuration not stated) | 6.5 | 
6 | O=C1NOC(=O)C1c1cccnc1 (configuration not stated) | 37 | 
7 | O=C1NOC(=O)C1c1ccccc1C(F)(F)F (configuration not stated) | 80 | 
8 | O=C1NOC(=O)C12Cc1cccc3cccc(c13)C2 | 5.1 | 
9 | O=C1NOC(=O)C1CCS(=O)(=O)c1ccccc1 (configuration not stated) | 32 | 
10 | O=C1NC(=O)[C@@]2(CCOc3ccc(F)cc32)N1 [SORBINIL] |  | 7.85
11 | COc1ccccc1C1C(=O)NOC1=O (configuration not stated) | 0 | 
12 | O=C(O)CN1C(=O)c2cccc3cccc(c23)C1=O | 87 | 
